Data: ChEMBL document CHEMBL4513216, “Probing the Open Global Health Chemical Diversity Library for Multistage-Active Starting Points for Next-Generation Antimalarials” (ACS Infect Dis, 2020)

Assay: Toxicity liver stage against HepG2, at 10uM
Assay type: cell-based
Set-up: test concentration 10 uM, cell line HepG2-A16-CD81EGFP
Settings: human, HepG2-A16-CD81EGFP cells; read-out: INHIBITION
In short: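 Uninfected HepG2-A16-CD81EGFP cells, 3 × 10^3 per well, 1536-well, plated on prespotted compound at 10 μM final, parasite-free screening media added to match infected plates; puromycin 10 μM positive, DMSO 0.5% negative; run in parallel with 48 h PbLuc assay at 37 °C, 5% CO2; viability by CellTiter-Glo luminescence, normalized to controls.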

SMILES | cytotoxicity at 10 µM [%]
Cn1cc(CN2CCc3ncnc(N4CCCC4)c3CC2)cn1 | -0.818
Cn1cnnc1C1CCN(C(=O)CCCOc2ccccc2F)CC1 | -6.26
COC(=O)c1ccc(NC(=O)NC2CCc3[nH]ncc3C2)cc1 (centres undefined) | -11.2
Cc1cc(O)nc(C2CCCN(CCO)C2)n1 (centres undefined) | -14.6
CCN1C(=O)CC(c2cccnc2)C12CCN(c1ncc(F)cn1)CC2 (centres undefined) | -8.59
Cc1nc(C2(O)CCCNCC2)sc1CCOc1ccc(Cl)cc1 (centres undefined) | 12.7
Cc1nc(C)c(S(=O)(=O)NC(=O)c2ccoc2)s1 | -6.91
Cc1cc2nc(C(C)C)cc(N(C)CC3CCCN(CCO)C3)n2n1 (centres undefined) | 7.52
O=c1c(-c2ccnc(N3CCC[C@H]3CO)n2)cnc2sccn12 | -6.3
COCCn1c(-c2cccc(OC)c2)cnc1NC(=O)NCC(C)C | 11.4
CC(SCC(=O)NCCC#N)c1ccc(Cl)cc1 (centres undefined) | 10.6
Cc1ccc2c(c1)c(CNC(=O)C1CC(=O)N(C3CCCC3)C1)nn2C (centres undefined) | -19.9
CC(=O)N1CCC(Cc2cccc(-c3ccnn3C)n2)CC1 | 6.3
Cc1nsc(NCCNS(=O)(=O)c2ccccc2)n1 | -2.78
CC1CCN(C(=O)c2cccc(CN3CCOCC3)c2)CC1 | 8.07
Cn1nc(C2CCN(C(=O)Cc3ccsc3)CC2)c2cccnc21 | -4.9
Cc1cc(CN(C)C(=O)c2ccc(OC(C)C)nc2)no1 | -15.3
CC(NC(=O)Nc1cccnc1N1CCCC1)c1ccccn1 (centres undefined) | 8.05
CC(C)NC(=O)N1CCC2(CC1)NC(=O)CC2c1ccncc1 (centres undefined) | -2.94
CN1CCOC(CNCc2coc(-c3ccc(Cl)cc3)n2)C1 (centres undefined) | -9.99
Cc1cc(NCc2cccc(C#N)c2)ccc1Br | 7.99

SMILES | cytotoxicity at 10 µM [%]
CCS(=O)(=O)Nc1ccn(Cc2c(F)cccc2Cl)n1 | 7.77
O=C([C@@H]1CCO[C@@H]2CCN(Cc3ccsc3)C[C@@H]21)N1CCCC1 | -81.4
CN(CC(=O)N1CCOCC(CO)C1)Cc1ccccn1 (centres undefined) | 0.382
CC(=O)NCc1noc2c1CN(Cc1ccsc1)CC2 | -3.21
CCc1ccc(CN2CCOC(Cc3cccc(F)c3)C2)nc1 (centres undefined) | -2.33
CC(=O)c1cccc(OCCCC(=O)N(C)Cc2cnc(C)s2)c1 | 14.2
COC(C(=O)N1CCCN(Cc2cscn2)CC1)c1ccccc1 (centres undefined) | -8.34
CNC(=O)[C@@H]1C[C@@H](NC(=O)c2ccc(OC)o2)CN1Cc1sccc1C | 2.29
COc1cc(F)ccc1NC(=O)NC(C)C(=O)NC(C)(C)C (centres undefined) | -6.1
CC(C)N1CCC(Cc2cc(-c3ccccc3C(=O)O)ncn2)CC1 | -5.28
CCN1CCn2c(C)cnc2C12CCN(C(=O)NC)CC2 | 0.906
CCOc1c(F)cccc1C(=O)N(CC)C(C)c1ccncc1 (centres undefined) | 11
CC(Oc1cccc(Cl)c1)C(=O)Nc1cnn(CC(=O)NC2CC2)c1 (centres undefined) | 1.73
COC(C)(C)c1noc(C2(C#N)CCCCC2)n1 | -2.11
N#Cc1ccccc1N1CCCN(CC(=O)Nc2ccccc2Cl)CC1 | 1.11
CNc1cc(C(=O)N2CCOC(C(=O)NC3CCCC3)C2)ccn1 (centres undefined) | 8.16
O=C(O)CSc1nnc(-c2ccco2)n1-c1ccccc1C(F)(F)F | 3.41
CCNc1ncc(C(=O)Nc2nnc(N3CCCCC3)[nH]2)s1 | -12.4
c1ccc(Cc2nnc(CN3CCc4cncnc4C3)o2)cc1 | -4.48
O=C(c1cccc2ncccc12)N1CCC(Nc2cccnn2)CC1 | -14.7
Cc1ccc(NC2CCN(C(=O)c3ccc(C)o3)CC2)nn1 | -4.69

SMILES | cytotoxicity at 10 µM [%]
Cn1cncc1-c1nnc([C@H]2CCN(CC3CCCCC3)C2)o1 | -4.65
O=C(Nc1nccs1)c1csc(NC2CCCC2)n1 | 42
O=C(NCCN1CCOC1=O)c1cc(-c2ccccc2)on1 | 12.3
CCN(Cc1nonc1C)C(=O)Cn1nc(C(F)(F)F)cc1C1CC1 | 1.45
Cc1cc(C)n(CC2CCCN2C(=O)CCc2nccs2)n1 (centres undefined) | -7.07
CCN(CC1CCOC1)S(=O)(=O)Cc1ccccc1Cl (centres undefined) | -0.768
Cc1cc(C)n(CC2CN(Cc3noc(C)n3)CCO2)n1 (centres undefined) | 0.305
O=C(Cn1nc(-c2ccc(F)cc2)oc1=O)NCc1ccc(F)cc1 | 4.13
CCn1cc(C(=O)n2nc(C)cc2C)c(S(=O)(=O)N2CCCCC2)n1 | -3.81
Cc1ccc2nc(NCCN3CCOCC3)n(C)c(=O)c2c1 | 9.26
O=C(CCNc1ccc(Br)cn1)NCc1ccncc1 | -0.222
CCn1cc(NC(=O)c2cc(C)nc(N3CCOCC3)n2)cn1 | 6
CCCNC(=O)Nc1ncc(-c2cccnc2)s1 | 3.11
CCC(C)NC(=O)c1sccc1-n1cnnn1 (centres undefined) | 5.45
O=C(c1ccnc(C2CCNCC2)c1)N1CCCC(CO)C1 (centres undefined) | 3.9
CN(C)CC(=O)N1CC2(CCN(S(=O)(=O)c3ccccc3)C2)C1 | -6.34
COc1nn(C)cc1C(=O)NCC(=O)Nc1cccnc1 | -8.75
CN1C(=O)CCc2cc(NC(=O)C3CC3)ccc21 | 0.696
CCc1ccccc1OC1CN(C(=O)CN(C)Cc2cccnc2)C1 | 1.61
Cc1cccc(CO[C@@H]2C[C@H]3CN(c4ncccn4)CCN3C2)n1 | 1.39
CCS(=O)(=O)CCSc1ccc(Br)cc1 | -7

SMILES | cytotoxicity at 10 µM [%]
O=C(c1ccoc1)N1CCC2(C1)CN(c1ncccn1)C2 | -5.55
COc1ccc(CNCCc2cc(F)cc3c2OCOC3)cc1O | -9.26
CC(C)n1ccnc1CN1CCOC(C)(C(=O)N2CCOCC2)C1 (centres undefined) | -8.58
CN(C(=O)CN1CCOC(Cn2cccn2)C1)c1nccs1 (centres undefined) | -14.2
COCCNC(=O)C1(c2ccccc2C)CCOCC1 | -9.04
CC(C)CCN1CC2(CCCN(C(=O)CNC(=O)N(C)C)C2)CCC1=O (centres undefined) | 9.94
COc1ccc(NC(=O)C(C)n2cncn2)cn1 (centres undefined) | -16.4
CC1(C)[C@@H]2CC=C(CN3CCCn4nc(CNS(C)(=O)=O)cc4C3)[C@H]1C2 | -46
COc1ccc(CNCC2CCN(CC(C)O)CC2)c2ccccc12 (centres undefined) | -11.5
c1ccc2c(c1)C(NC1CCCC1)CC21CCNCC1 (centres undefined) | -120
CC(=O)N1[C@H](Cn2cncn2)C[C@@H]2CN(Cc3ccncc3)CC[C@@H]21 | 2.24
Cc1ccc(C(=O)NCC2CCCCO2)c(=O)[nH]1 (centres undefined) | -0.628
CCN1CCC2(C1)CN(S(=O)(=O)c1cn(C)cn1)C2 | -109
N#CC1Sc2nnc(-c3ccccc3F)n2N=C1N (centres undefined) | -0.634
CCc1noc(C2CC(=O)N(CCN(C)C)C2)n1 (centres undefined) | -10.1
Cc1nc(N2CCOCC2)ncc1-c1cc(O)nc(N2CCCCC2)n1 | 6.2
COc1ccc2[nH]cc(CCNC(=O)C3CCCN(C(C)=O)C3)c2c1 (centres undefined) | -5.58
O=C(O)C1(Cc2cc(-c3ccccc3F)no2)CCOCC1 | -9.41
CC(C)(NCc1cccc(O)c1)c1ccc2c(c1)OCO2 | 5.12
COc1ccc(C)cc1CN(C)CC(N)=O | -0.691
CN1CC(=O)N(c2ccccc2)CC12CCN(C(=O)CC1CC1)C2 (centres undefined) | 0.972
